According to ChEMBL document CHEMBL1128429, “Synthesis and structure-activity relationships of 6-heterocyclic-substituted purines as inactivation modifiers of cardiac sodium channels” (J Med Chem, 1995):
Active and inactive are the calls of the source.

Assays:
Oryctolagus cuniculus [1] = organism: Oryctolagus cuniculus; assay: Antiarrhythmic activity was determined by measuring the concentration that produced a 20 ms increase in ERP; no effect at </= 3; assay type: functional, organism-based; conditions: Heart
How it was run: (§1)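 Langendorff-perfused rabbit heart, equilibrated 45 min before control. ERP measured after 15 min exposure to each of five cumulative concentrations: single premature stimulus scanning diastole at twice threshold. Concentration giving a 20 ms ERP increase taken from the concentration–response curve; repeated-measures ANOVA, mean change ± SEM.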

Oryctolagus cuniculus [2] = organism: Oryctolagus cuniculus; assay: Concentration which increased contractility by 20% in rabbit; Negative inotropic effect observed; assay type: functional, organism-based
How it was run: (§2)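 Langendorff-perfused rabbit heart, 45 min equilibration, then five cumulative concentrations with 15 min exposure each. Contractility read as dP/dt; the nanomolar concentration raising it by 20% was derived from the concentration–response curve. Repeated-measures ANOVA, mean change from control ± SEM.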

[3] = system: Sodium channel protein type 5 subunit alpha (Cavia porcellus); assay: Inactivation process of guinea pig cardiac Na channels expressed in xenopus oocytes was determined by measuring increase in current integral in presence of compound versus control at 10 uM; conditions: oocyte
Oryctolagus cuniculus [4] = organism: Oryctolagus cuniculus; assay: Antiarrhythmic activity was determined by measuring the concentration that produced a 20 ms increase in ERP; assay type: functional, Heart; how it was run: as §1
Oryctolagus cuniculus [5] = organism: Oryctolagus cuniculus; assay: Concentration which increased contractility by 20% in rabbit; no effect at </=3 uM; assay type: functional, organism-based; how it was run: as §2
[6] = Effective concentration against Xenopus oocytes expressing guinea pig heart Na channel; assay type: functional, cell-based, Cavia porcellus; conditions: oocyte
How it was run: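 Guinea pig heart RNA in Xenopus oocytes, voltage clamp at 21–23 °C, integral taken at −10 mV. Three or more concentrations, n ≥ 3 each, one per oocyte. Pooled percent-change data plotted semilogarithmically; EC50 (nM giving 50% integral increase) obtained by linear regression over the range lacking significant current block.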

[7] = Inactivation processes of human heart Na channel expressed in Xenopus oocytes as increase in current at 10 uM; assay type: functional, Oocyte
How it was run: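 Oocytes injected with cRNA transcribed from human cardiac Na channel (HH1) cDNA. Two-microelectrode voltage clamp at 21–23 °C, perfusion buffer with Na raised to 140 mM. Current integrated at −20 mV after the capacity transient settled. Single 10 μM exposure per oocyte; percent change in integral versus control, ± SEM.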

[8] = Effective concentration against Xenopus oocytes expressing human heart Na channel; assay type: functional, cell-based; conditions: oocyte
How it was run: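 HH1 human cardiac Na channel cRNA in oocytes; perfusate Na 140 mM, 21–23 °C, integral taken at −20 mV. At least three concentrations, n ≥ 3 each, single concentration per oocyte. Pooled data gave the EC50 (nM producing 50% integral increase) by linear regression over the lower, non-blocking range.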

Oryctolagus cuniculus [9] = organism: Oryctolagus cuniculus; assay: Concentration which increased contractility by 20% in rabbit; assay type: functional; how it was run: as §2
Oocyte = assay: Inactivation of guinea pig cardiac Na channel expressed in Xenopus oocytes as increased current at 10 uM; insoluble; assay type: functional, cell-based; conditions: Cavia porcellus
How it was run: (§3)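 Guinea pig heart RNA injected into defolliculated stage V–VI Xenopus oocytes; two-microelectrode voltage clamp at 21–23 °C with standard HEPES buffer perfusion, pH 7.5. Current integrated at the I–V peak (−10 mV) after the capacity transient settled. One test concentration (10 μM) per oocyte; percent change in integral calculated against that oocyte's control, reported ± SEM.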

Oryctolagus cuniculus [10] = organism: Oryctolagus cuniculus; assay: Concentration which increased contractility by 20% in rabbit; no effect; assay type: functional, organism-based; how it was run: as §2
Cavia porcellus = organism: Cavia porcellus; assay: Effect on inactivation processes of guinea pig cardiac Na channels expressed in Xenopus oocytes was determined by measuring the increase in current integral in the presence of compound Vs control at 10 uM; assay type: functional; how it was run: as §3

| EC50 [6] | EC50 [8] | SMILES | Change [3] | EC20 (Oryctolagus cuniculus [4]) | Change [7] | further results |
| --- | --- | --- | --- | --- | --- | --- |
| 1920 nM | 2310 nM | N#Cc1cc2c(OCC(O)CN3CCN(C(c4ccccc4)c4ccccc4)CC3)cccc2[nH]1 (configuration not stated) | 239% | 430 nM | 174% | dP/dt (Oryctolagus cuniculus [5]): inactive |
| 99 nM | 900 nM | O[C@@H](CN1CCN(C(c2ccccc2)c2ccccc2)CC1)Cn1cnc2c(-n3cccn3)ncnc21 | 1226% | 18 nM | 540% | dP/dt (Oryctolagus cuniculus [9]): 40 nM |
| 526 nM | 2000 nM | O[C@@H](CN1CCN(C(c2ccccc2)c2ccccc2)CC1)Cn1cnc2c(-c3ccccc3)ncnc21 | 413% | 425 nM | 128% | dP/dt (Oryctolagus cuniculus [10]): inactive |
| 160 nM | 1600 nM | O[C@@H](CN1CCN(C(c2ccccc2)c2ccccc2)CC1)Cn1cnc(-c2ccccc2)c2ncnc1-2 | 378% | 141 nM | 201% | dP/dt (Oryctolagus cuniculus [9]): 434 nM |

More lines, now with the values behind:

| SMILES | EC50 [6] | EC50 [8] | Change [3] | EC20 (Oryctolagus cuniculus [4]) | Change [7] | further results |
| --- | --- | --- | --- | --- | --- | --- |
| O[C@H](CN1CCN(C(c2ccccc2)c2ccccc2)CC1)Cn1cnc2c(-n3cccc3)ncnc21 |  |  | 21% |  |  | EC20 (Oryctolagus cuniculus [1]): inactive; dP/dt (Oryctolagus cuniculus [2]): inactive |
| OC(CN1CCN(C(c2ccc(Cl)cc2)c2ccc(Cl)cc2)CC1)Cn1cnc2c(-n3cccc3)ncnc21 (configuration not stated) |  |  |  |  |  | Change (Oocyte): Insoluble |
| OC(CN1CCN(C(c2ccccc2)c2ccccc2)CC1)Cn1cnc2c(-c3ccc4ccccc4c3)ncnc21 (configuration not stated) |  |  |  |  |  | Change (Cavia porcellus): -66% |
| Cc1cn(-c2ncnc3c2ncn3CC(O)CN2CCN(C(c3ccccc3)c3ccccc3)CC2)cn1 (configuration not stated) | > 3000 nM |  | 126% |  |  | EC20 (Oryctolagus cuniculus [1]): inactive |
